High-throughput results (PubChem)
A selection: hits, their analogues and other compounds. The true share with any hit is near 1.5%.
Arr AP2 block: human beta-arrestin and AP2 interaction inhibition; FITC-arrestin peptide / GST-AP2 beads, flow cytometry; AP2 beta2 appendage carries R879A mutation; inhibition, % at 10 µM; 0.31% of 340,000 active; AID 504490;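 active means inhibition above a set limit, near 3 SD of compounds lacking own fluorescence, cut at about 54% in these data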;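 further: plate controls were DMSO wells for no effect and 5 µM unlabelled arrestin peptide for full effect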
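System: GST-AP2 R879A bound to glutathione beads, E. coli-expressed. Also added: 50 nM FITC-arrestin peptide. Schedule: compound with beads 12 min RT, then probe 1 h RT. Signal: bead flow cytometry, FITC channel. Read-out basis: percent response.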
T cell HTS: T cell immune modulation candidate; 2C CD8+ T cell-vesicle binding, flow cytometry; stronger effect = lower value; response (vesicle binding), % at 7 µM; 0.068% of 330,000 active; AID 2052;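 active means response, share of CD8 T cells binding vesicles, and their 90th percentile fluorescence all below set limits, cut at about 80% in these data, passing the limit was not always enough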;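 further: values below 100% mean blocked vesicle binding to the CD8+ T cells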
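Assay system: 2C TCR transgenic mouse naive CD8+ T cells, MACS-purified | Read-out: CD8+ gate FL2 mean fluorescence as % of same-row positive control | Signal: High-throughput flow cytometry with anti-B7-1 and anti-CD8 staining | Timing: Binding step 1.5 h, 37 °C, antibody labelling 20 min, ice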
HDAC3 inhib: human HDAC3 inhibition | 0.15% of 320,000 active | inhibition, % at 8.3 µM | recombinant HDAC3, fluorogenic peptide/trypsin coupled, fluorescence | O15379; in the data active means inhibition above about 26%, passing the limit was not always enough; inconclusive means no clear call, values can overlap the other calls
LANA-H2A inh: blocks KSHV LANA binding to histone H2A/H2B | Q9QR71 | cell-free LANA-H2A/H2B peptide, fluorescence polarization | inhibition, % (no concentration beside the values) | 0.6% of 320,000 active; in the data active means inhibition mostly above about 10%, no sharp cut-off; inactive means mostly below about 6.7%
Target sequence (Q9QR71 whole entry, looked up): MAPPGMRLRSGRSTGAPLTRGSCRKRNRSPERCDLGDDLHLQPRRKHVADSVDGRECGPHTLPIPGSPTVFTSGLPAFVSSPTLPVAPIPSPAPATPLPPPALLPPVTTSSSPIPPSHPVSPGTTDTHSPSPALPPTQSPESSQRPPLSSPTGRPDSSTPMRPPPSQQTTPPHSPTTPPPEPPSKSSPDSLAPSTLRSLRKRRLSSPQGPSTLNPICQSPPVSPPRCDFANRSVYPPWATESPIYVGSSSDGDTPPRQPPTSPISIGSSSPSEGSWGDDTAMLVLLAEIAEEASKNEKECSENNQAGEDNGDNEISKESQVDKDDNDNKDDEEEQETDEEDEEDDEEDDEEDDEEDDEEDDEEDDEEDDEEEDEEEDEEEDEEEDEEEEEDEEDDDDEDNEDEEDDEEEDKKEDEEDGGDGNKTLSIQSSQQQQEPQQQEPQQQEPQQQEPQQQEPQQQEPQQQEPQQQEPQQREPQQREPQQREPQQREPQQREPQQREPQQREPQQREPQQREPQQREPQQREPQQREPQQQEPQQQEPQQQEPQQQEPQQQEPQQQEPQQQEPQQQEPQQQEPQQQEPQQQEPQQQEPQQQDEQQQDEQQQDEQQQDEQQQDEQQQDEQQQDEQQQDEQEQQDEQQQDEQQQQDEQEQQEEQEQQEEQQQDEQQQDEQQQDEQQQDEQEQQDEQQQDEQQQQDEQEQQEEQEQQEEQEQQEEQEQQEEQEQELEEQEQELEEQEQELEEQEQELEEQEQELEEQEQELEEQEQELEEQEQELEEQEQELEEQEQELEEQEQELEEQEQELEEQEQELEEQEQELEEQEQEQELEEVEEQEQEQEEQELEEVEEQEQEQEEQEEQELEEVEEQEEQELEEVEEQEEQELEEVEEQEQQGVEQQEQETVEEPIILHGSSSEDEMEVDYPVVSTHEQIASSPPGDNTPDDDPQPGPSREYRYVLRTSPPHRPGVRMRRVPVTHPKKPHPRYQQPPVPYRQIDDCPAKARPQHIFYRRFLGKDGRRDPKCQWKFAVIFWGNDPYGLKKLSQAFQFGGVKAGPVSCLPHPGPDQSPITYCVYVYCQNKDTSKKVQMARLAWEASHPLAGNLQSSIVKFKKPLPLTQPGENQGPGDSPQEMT
DSG3 Ab inh: blocks pemphigus antibody binding to human desmoglein-3; P32926; DSG3-coupled beads, scFv-anti-DSG3-GFP binding, flow cytometry; stronger effect = lower value; binding (percent of control), % at 10 µM; 0.48% of 310,000 active;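 active means binding more than 3 SD below its plate's average and above zero; inconclusive means below that plate limit but binding exactly zero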;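 further: hits lower antibody fragment binding to DSG3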
* marks the source's active call; other numbers are inactive results; i = inactive; ? = inconclusive; nt = no result given.

SMILES | Arr AP2 block | T cell HTS | HDAC3 inhib | LANA-H2A inh | DSG3 Ab inh
CCC1=NNc2cccc3c(OC)ccc1c23 | nt | 335.2 | 31.0* | 7.0 | nt
O=C1NCCN(CC2CCN(CCc3ccc(Cl)c(Cl)c3)CC2)C1=O | 10.1 | nt | nt | nt | 108.3
Cc1cc(C)cc(NC(=S)N2CCN(c3ncccn3)CC2)c1 | -0.1 | 147.1 | 2.8 | 21.3* | 99.2
COc1ccc(/C=C/C(=O)OCC(=O)NC2CC2)c(OC)c1 | -0.4 | 439.6 | 1.1 | 0.7 | 97.0
COc1ccc(OCCN2CCN(C(=O)c3ccc(OC)cc3)CC2)cc1 | 22.0 | 509.2 | -2.6 | 14.1* | 97.8
O=C(NCCC1=CCCCC1)C1CCN(S(=O)(=O)c2ccccc2C(F)(F)F)CC1 | -0.8 | 478.8 | 0.8 | -2.0 | 103.8
O=C(NCCCCc1ccccc1)Nc1ccc(F)cc1F | 11.3 | 561.2 | -7.7 | 3.5 | 92.4*
O=C(NC(=S)Nc1ccc(N2CCOCC2)cc1)c1ccc(Cl)cc1 | 4.8 | 46.6 | -10.0 | 2.3 | 72.7*
Cc1cc(Br)ccc1NC(=O)C1CSC2(C)CCC(=O)N12 (stereo not drawn) | -2.5 | 271.4 | -2.6 | 5.1 | 97.5
Cc1cc(Oc2ccccc2)nc(NCc2ccccc2)n1 | 12.7 | 251.8 | -2.3 | 3.3 | 106.4
Cc1ccccc1NS(=O)(=O)c1ccc(NC(=O)CSCc2ccc(Br)cc2)cc1 | 4.1 | 0.0* | 8.5 | 0.8 | 93.0
N#C/C(C(=O)NCc1ccccc1)=C1/N=C(NC(=O)c2cccs2)c2ccccc21 | 3.8 | 325.6 | -14.8 | 3.9 | 85.0*
CC(=O)NCC1CCN(C(=O)C2CCC(=O)N(CCc3cccc(F)c3)C2)CC1 (stereo not drawn) | -12.3 | 322.4 | nt | 3.2 | nt
CCc1nnc(NC(=O)CN2C(=O)N(C)C3(CCCCC3)C2=O)s1 | 2.3 | 354.0 | -1.7 | 5.0 | 110.3
O=C(Nc1nc2ccccc2[nH]1)c1ccccc1[N+](=O)[O-] | 1.9 | 30.0* | -0.3 | 3.6 | 97.2
Cc1cc(-c2nn(-c3ccccc3F)cc2CN2CCC(O)CC2)c(C)s1 | 29.2 | 275.0 | -2.9 | 33.5* | 90.1
Cc1cccc(CSc2ccc(S(=O)(=O)N3CCCC3)cn2)c1 | -12.2 | 286.5 | 3.1 | 2.3 | 111.1
CCC(C(=O)O)P(=O)(c1ccc(Cl)cc1)c1ccc(Cl)cc1 (stereo not drawn) | 47.9 | 146.0 | -18.7 | 13.5* | 100.4
COc1cccc(CNC(=O)COC(=O)C23CC4CC(CC(Cl)(C4)C2)C3)c1 | -2.0 | 542.8 | 3.5 | 6.3 | nt
CCN(CC)c1ccc(/C=N/NC(=O)c2ccoc2C)c(O)c1 | 4.6 | 73.7 | -4.0 | 4.7 | 48.3*
O=CN/C=C/c1cc(O)ccc1O | 4.7 | 392.2 | 0.7 | -1.5 | 77.7*
CC(=O)Nc1ccc(S(=O)(=O)NCCC(=O)NCCOc2ccccc2)cc1 | -17.9 | 252.7 | -1.6 | -6.2 | 108.1
CCCCc1c(O)c2ccccc2n(CCCC)c1=O | -7.6 | 246.7 | 7.8 | 14.3* | 97.6
CCOc1ccc(OCC(=O)N(C)c2c(N)n(Cc3ccccc3)c(=O)[nH]c2=O)cc1 | -1.3 | 78.1 | -4.4 | 1.9 | 96.8
COc1ccc(/C=C/C(=O)O/N=C(\N)c2ccccn2)cc1OC | -4.2 | 348.1 | 5.7 | 20.7* | 105.0
SMILES | Arr AP2 block | T cell HTS | HDAC3 inhib | LANA-H2A inh | DSG3 Ab inh
COc1ccc(C(=O)C2CCCN(C(=O)CSC)C2)cc1OC (stereo not drawn) | 31.1 | 232.6 | -5.5 | -1.9 | 104.2
Cc1cc(C(=O)NCC(=O)Nc2c(C)cccc2C)c(C)o1 | 0.5 | 475.0 | -1.5 | 167.2* | 115.0
Cc1cc(C(=O)NC(CC(C)C)C(=O)O)cc(C)c1[N+](=O)[O-] (stereo not drawn) | 8.1 | 221.0 | -0.3 | 25.1* | 106.9
Cc1ccccc1C1CC(c2ccc(Br)cc2)Nc2nc(N)nn21 (stereo not drawn) | -9.2 | 196.2 | 2.3 | 17.4* | 98.6
Cc1ccc(N2CCN(S(=O)(=O)c3c(C)noc3C)CC2C)cc1 (stereo not drawn) | 8.6 | 425.4 | ? | -0.4 | nt
NS(=O)(=O)c1ccc(CCNC(=O)C2CCCN2S(=O)(=O)c2cccc3nsnc23)cc1 (stereo not drawn) | 0.5 | 256.5 | 3.3 | -4.1 | 98.2
Nc1ccc2nc(CCCCCCc3nc4ccc(N)cc4[nH]3)[nH]c2c1 | 6.5 | 455.2 | 2.9 | 1.0 | 65.0*
CCOC(=O)CSc1nc2cc(S(=O)(=O)Nc3ccccc3OC)ccc2o1 | -6.2 | 579.8 | 0.5 | 1.4 | 101.7
CS(=O)(=O)c1cnc(-c2ccccc2)nc1Sc1ccc(F)cc1 | -6.7 | 250.4 | 0.7 | -3.4 | 63.6*
C[C@@H]1NC(=O)c2cc([N+](=O)[O-])cc(I)c2NCC[C@@H](C(N)=O)NC(=O)[C@H](CC(N)=O)NC1=O | nt | 145.8 | 14.4 | 18.4* | 98.5
COC(=O)c1ccc(NC(=O)C2CC(=O)N(c3ccc(C)cc3)C2)cc1 (stereo not drawn) | 11.8 | 262.8 | -0.8 | -0.9 | -24.7*
O=C(Cn1c(CO)nc2ccccc21)Nc1ccc2c(c1)OCCCO2 | 7.2 | 305.3 | -6.8 | -1.3 | 108.6
CC1(C)CC(CC(=O)O)CC(C)(C)N1 | -13.3 | 389.2 | 3.5 | 0.1 | 113.5
Cc1cc(C)c(C(=O)N2CCCC(CNS(=O)(=O)c3cccs3)C2)o1 (stereo not drawn) | -8.7 | 205.9 | -12.5 | 0.5 | nt
Cc1ccc(CONC(=O)c2cccc([N+](=O)[O-])c2)cc1 | -10.9 | 246.8 | 1.2 | 6.0 | 93.6
CC1=C(C)CS(=O)N(S(=O)(=O)c2ccccc2)C1 (stereo not drawn) | 6.5 | 344.6 | 1.6 | 13.9* | 94.9
O=C(CCN1C(=O)/C(=C/c2ccc(F)cc2)SC1=S)NC1C=CS(=O)(=O)C1 (stereo not drawn) | 14.3 | 111.4 | -1.6 | 5.7 | 59.7*
C/C=C/C=C/C(=O)N1CC2(CC(c3cccc(NC(=O)CCCCC)c3)=NO2)C[C@H]1C(N)=O (stereo partly drawn) | 1.2 | 336.0 | 60.8* | -2.1 | 100.8
COC(=O)c1ccc(/C=N/NC(=O)C2CC(=O)N(c3ccc(F)cc3)C2)cc1 (stereo not drawn) | 39.2 | 234.8 | 3.5 | 12.7* | 123.5
CCOC(=O)C1=C(COC(=O)CNC(=O)c2ccc(C)cc2)NC(=O)NC1C (stereo not drawn) | -8.5 | 202.3 | 1.3 | -3.3 | 94.0
CC(NC(=O)c1cccc(S(=O)(=O)N2CCc3ccccc32)c1)c1ccco1 (stereo not drawn) | 20.1 | 262.4 | 8.0 | 134.7* | 97.6
COc1ccc(C(=O)CCN2CCCCCC2)cc1 | -1.9 | 299.7 | -4.9 | 12.2* | 103.0
O=C(N/N=C1\C/C(=N\NC(=O)c2ccncc2)c2ccccc21)c1ccncc1 | -34.6 | 417.4 | 2.1 | -0.5 | 99.8
O=C(Nc1ccncc1)C1CCN(S(=O)(=O)c2c(Cl)cccc2Cl)CC1 | -1.6 | 425.0 | 0.8 | -0.3 | 97.1
CN(C)C(CNS(=O)(=O)c1ccc2ccccc2c1)c1ccccc1 (stereo not drawn) | 0.1 | nt | -1.0 | 0.3 | 107.2
COc1cccc(NC(=O)CN(C)C(=O)C23CC4CC(CC(Cl)(C4)C2)C3)c1 | 28.2 | 533.3 | 3.7 | 42.4* | 101.1
